Compound activity: PubChem, several laboratories
T cell HTS = modulators of CD8 T cell-vesicle binding, primary screen, mouse 2C CD8+ T cells, flow cytometry; 2C CD8+ T cell-vesicle binding; hits give low values; response (vesicle binding), % at 7 µM; 330,000 compounds, 0.068% hits;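 active = response, share of CD8 T cells binding vesicles, and their 90th percentile fluorescence all below set limits, cut at about 80% in these data, passing the limit was not always enough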;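 note: values below 100% mean blocked vesicle binding to the CD8+ T cells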
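Benchmarks: naked versus QL9-loaded vesicles / Assay system: purified 2C TCR transgenic mouse naive CD8+ T cells / Technique: high-throughput flow cytometry with anti-B7-1 and anti-CD8 staining / Timing: Cell–vesicle co-incubation 1.5 h at 37 °C, staining 20 min on ice / Read-out: percent CD8+ FL2 mean versus row control / Probe or stimulus: QL9-loaded Drosophila micro-vesicles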
CHT PAM = CHT positive allosteric modulators, primary screen, cell-based, membrane potential dye, choline EC20 | High affinity choline transporter 1 (Homo sapiens), Q9GZV3 | CHT-expressing cells; hits give high values; LV-AA mutant CHT in HEK293 cells | B-score at 10 µM | 310,000 compounds, 0.49% hits;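 active = initial fluorescence not abnormally high and integrated response B-score, plate-corrected, over 3 SD above library mean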
CHT inh = inhibitors of human choline transporter CHT | High affinity choline transporter 1 (Homo sapiens), Q9GZV3 | B-score at 10 µM | CHT-expressing cells, membrane potential dye, choline response; hits give low values | 310,000 compounds, 0.86% hits;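 active = B-score over 3 SD under the library average, and starting fluorescence ratio not unusually high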;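 note: choline stimulus applied at its EC90 after an EC20 pre-addition; B-score computed on integrated fluorescence ratio after choline addition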
VLA-4 inh = inhibition in human VLA-4 binding assay, primary screen, VLA-4 allosteric modulator project, MLPCN library, flow cytometry, VLA-4 expressing cells; Integrin alpha-4 (Homo sapiens), P13612; ligand binding flow cytometry; inhibition, % (about 7 µM as worked out from the volumes in the protocol); 330,000 compounds, 0.2% hits; in the data active = inhibition above about 50%
Target sequence (P13612 whole entry, looked up): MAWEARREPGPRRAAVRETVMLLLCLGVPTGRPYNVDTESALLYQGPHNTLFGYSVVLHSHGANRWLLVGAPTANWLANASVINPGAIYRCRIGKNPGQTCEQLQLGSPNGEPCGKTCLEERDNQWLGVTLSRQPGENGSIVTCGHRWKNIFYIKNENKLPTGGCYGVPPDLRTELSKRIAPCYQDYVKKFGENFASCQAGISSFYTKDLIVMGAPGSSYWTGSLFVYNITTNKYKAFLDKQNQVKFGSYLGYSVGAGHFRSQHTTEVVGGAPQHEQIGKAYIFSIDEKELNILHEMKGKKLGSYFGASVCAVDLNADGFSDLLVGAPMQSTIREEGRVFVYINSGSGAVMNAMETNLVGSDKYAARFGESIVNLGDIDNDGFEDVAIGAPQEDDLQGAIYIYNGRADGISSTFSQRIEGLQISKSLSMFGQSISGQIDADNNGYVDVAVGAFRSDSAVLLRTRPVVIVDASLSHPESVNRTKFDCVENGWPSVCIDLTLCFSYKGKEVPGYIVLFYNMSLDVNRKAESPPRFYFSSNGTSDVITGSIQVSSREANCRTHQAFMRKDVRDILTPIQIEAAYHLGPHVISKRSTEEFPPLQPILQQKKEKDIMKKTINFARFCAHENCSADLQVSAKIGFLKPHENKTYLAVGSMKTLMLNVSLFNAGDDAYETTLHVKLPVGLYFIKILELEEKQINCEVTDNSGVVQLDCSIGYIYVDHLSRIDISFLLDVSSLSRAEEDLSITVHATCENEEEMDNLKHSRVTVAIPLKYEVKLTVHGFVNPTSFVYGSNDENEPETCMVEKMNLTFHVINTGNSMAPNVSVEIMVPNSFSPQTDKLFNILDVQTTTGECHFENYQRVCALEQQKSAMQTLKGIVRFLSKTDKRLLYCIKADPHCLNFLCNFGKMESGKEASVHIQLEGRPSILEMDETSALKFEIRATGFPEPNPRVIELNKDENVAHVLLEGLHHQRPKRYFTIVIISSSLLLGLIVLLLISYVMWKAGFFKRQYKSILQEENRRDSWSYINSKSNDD
Numbers stand for hits; . = inactive; / = no result given; ! = not confirmed by another sample. Hits are enriched below; roughly 1.5% of the tested compounds scored in any of these assays.

SMILES | T cell HTS | CHT PAM | CHT inh | VLA-4 inh
CCSc1nc(N)c2c3c(sc2n1)CN(C)CC3 | . | 6.3 | . | .
COc1ccc(C(C)NCCC(c2ccc(OC(C)C)cc2)c2ccccc2OC)cc1 (centres undefined) | . | 7.69 | . | .
CCOC(=O)CSc1nc(COc2ccccc2)nc2ccccc12 | 47 | . | . | .
CCN1CCN(c2nc3c(c(=O)n(C)c(=O)n3C)n2CCSc2ncccn2)CC1 | . | . | -7.5 | .
COc1ccc(S(=O)(=O)Nc2ccc(NC(C)=O)cc2)cc1Br | . | . | . | .
C=CCSc1nc(N)c2c3c(sc2n1)CN(C)CC3 | . | . | . | .
CCCc1cc(NCCCn2ccnc2)n2nc(C)c(-c3ccccc3)c2n1 | . | . | -7.14 | .
CCSc1nnc2ccc(-c3ccco3)nn12 | . | . | . | .
COc1cc(/C=N/NC(=O)c2ccccc2O)ccc1OCC(=O)Nc1ccccc1 | . | . | . | .
CCOc1ccccc1CNCCNC(=O)c1nonc1N | . | . | . | .
Cc1ccc(-c2nnc(N3CCN(C(=O)Cn4c(=O)n(C)c5ccccc54)CC3)c3ccccc23)cc1 | . | . | . | .
C[C@@H]1COC(=O)[C@H](Cc2ccc(F)cc2)CC/C=C\C[C@@H](CC(=O)NCCO)C(=O)N1 | 60 | / | / | .
CCC(=O)Nc1ccc(C(=O)Cn2ncc(Cl)c(Cl)c2=O)cc1 | . | . | . | .
O=C(NNc1cc(Cl)cc(Cl)c1)C1CCC1 | . | . | . | .
Oc1ccc(N=Nc2cccc(C(F)(F)F)c2)cc1C=Nc1ccc(N2CCOCC2)cc1 | 0.0 | . | . | .
CSc1nc(SCC(N)=O)c2c3c(sc2n1)CN(C)CC3 | . | 6.3 | . | .
CCCS(=O)(=O)c1nc(S(=O)(=O)c2ccc(C)cc2)c(N2CCC3(CC2)OCCO3)s1 | . | . | . | .
COc1cc(C(CCN2CCCC(C)C2)c2c(OC)cc(OC)c3c2OC(=O)CC3c2ccc(N(C)C)cc2)cc(OC)c1OC (centres undefined) | . | . | -5.1 | .
COc1ccc2oc(=O)c(-c3csc(Nc4cccc(O)c4)n3)cc2c1 | 0.0 | . | . | .
Nc1c2c(nc3ccccc13)CCCC2 | . | 7.6! | . | .
CCCCC1=CC2=C(c3ccco3)C(=O)C(C)(OC(=O)c3ccc(OC)cc3)C(=O)C2=CN1C1CCCC1 (centres undefined) | . | . | -7.05 | .
COc1ccc(CNC(=O)C2=CCN(S(=O)(=O)c3ccc(C)cc3)CC2)cc1 | . | . | . | .
Cc1ccc(S(=O)(=O)NCc2csc(-c3cccs3)n2)cc1 | . | . | . | .
CCOc1ccc(CCNC(=O)CCS(=O)(=O)c2ccc(C)cc2)cc1OCC | 0.0 | . | . | .
O=C(CCN1CCc2ccccc2C(c2ccccc2)C1)c1ccc2c(c1)OCCO2 (centres undefined) | . | . | -8.9 | .
SMILES | T cell HTS | CHT PAM | CHT inh | VLA-4 inh
CC(=O)c1cccc(NC(=O)CSc2nc3ccccc3c(=O)n2CCCN2CCOCC2)c1 | . | / | / | .
COc1cc(/C=C2/C(=O)NN(c3ccc(C)c(Cl)c3)C2=O)cc([N+](=O)[O-])c1O | . | . | . | .
CC(C)Cn1c(N)cc(=O)n(C)c1=O | . | . | . | 61
COCCNC(=O)/C(C#N)=c1\s/c(=C\c2ccccc2OC(F)F)c(=O)n1Cc1ccccc1 | . | . | . | .
CCOc1c(OC(C)=O)ccc(/C=C2\N=C(SCC)SC2=O)c1[N+](=O)[O-] | . | . | -5.8 | .
Cc1sc2ncnc(NCC(C)(C)N3CCOCC3)c2c1C | 56 | . | . | .
O=C(N/N=C/c1cccnc1)c1ccccc1Cl | . | . | . | .
CS(=O)(=O)c1sc(C#N)c2c1C(=O)CC(c1ccccc1)C2 (centres undefined) | . | . | -7.1 | .
CC(=O)Nc1ccc(NC(=O)CSc2nc3[nH]ncc3c(=O)n2-c2ccccc2)cc1 | . | . | . | .
O=C(COc1ccc(Cl)cc1[N+](=O)[O-])N1CCCCCC1 | 31 | . | . | .
Cc1nc(CC(=O)c2ccc(O)cc2O)cs1 | . | . | . | .
COC(=O)/C=C1/S/C(=N/NC(=O)c2ccccc2OC)NC1=O | . | . | . | .
c1ccc(C[n+]2cccc(-c3ccccc3)c2)cc1 | . | . | . | .
CC1(OC(=O)c2cccs2)C(=O)C=C2C=C3CCCN3C=C2C1=O (centres undefined) | . | . | -5.28 | .
OCC[C@@H]1C[C@@H](O)[C@H](O)[C@@]2(Cc3ccccc3CCO2)O1 | . | . | . | .
O=C(COc1ccc([N+](=O)[O-])cc1)NNC(=S)NC(=O)c1ccc(Br)cc1 | . | . | . | 61
CC(C)(C)Sc1ccccc1S(=O)(=O)C(C)(C)C | . | . | . | .
O=C(c1ccc(N2C(=O)C3CC=C(Cl)CC3C2=O)cc1)N1CCCCC1 (centres undefined) | 0.0 | . | . | .
Nc1cc(C(=O)OCC(=O)c2ccc(CC(=O)N3CCOCC3)s2)ccc1Cl | 0.0 | / | / | .
CCn1c(SCC(N)=O)nc2sc3c(c2c1=O)CCN(C)C3 | . | 7.9 | . | .
O=C(CCc1ccccc1)N/N=C/c1cc(Br)ccc1O | 0.0 | . | . | .
CCN(CC)c1ccc(NC(=O)C2=CC=CN3CCS(=O)(=O)N=C23)cc1 | 0.0 | / | / | .
COc1ccccc1C(=O)Nc1ccnn1C1CCN(Cc2cc(C)c(C)cc2C)CC1 | . | . | -5.3 | .
CN1CCN(Cc2cn[nH]c2-c2ccc(F)cc2F)[C@@H](c2ccccc2)C1 | . | . | . | .
COc1cc(NC(=O)COC(=O)Cc2ccsc2)cc(OC)c1 | . | / | / | .
SMILES | T cell HTS | CHT PAM | CHT inh | VLA-4 inh
C=CCOc1ccc(/C=C2\SC(=S)N(NS(=O)(=O)c3ccccc3)C2=O)cc1 | . | . | -6.16 | .
COc1ccc(S(=O)(=O)N2CCCCC2)cc1C(=O)N1CCCC1 | 0.0 | . | . | .
CCOC(=O)c1c(SC)[nH]c2c(Cl)cccc2c1=O | . | . | . | .
CSc1nc(N)c2c3c(sc2n1)CN(C)CC3 | . | 7.7 | . | .
CC(NC(=S)NC(=O)c1ccccc1Br)c1ccccc1 (centres undefined) | . | . | . | .
COC(=O)COc1ccc(S(=O)(=O)N2CCN(c3ccccc3)CC2)cc1 | . | . | . | .
Cn1c(=O)oc2cc(S(=O)(=O)NCCC(=O)N3CCN(c4ccccc4F)CC3)ccc21 | . | . | . | .
